Key:
HepG2 = assay: Cytotoxicity against human HepG2 cells harboring A16-CD81EGFP assessed as cell viability after 48 hrs by bioluminescence assay; format: cell-based; details: HepG2, 48 h
Outline: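 HepG2-A16-CD81EGFP cells, 3 × 10^3 per well, seeded 24 h ahead in DMEM with 5% FBS. Viability read by bioluminescence after 48 h and fitted by four-parameter regression; puromycin control.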

Plasmodium falciparum [1] = assay: Antimalarial activity against asexual blood stage Plasmodium falciparum Dd2 infected in human erythrocytes after 72 hrs by SYBR green 1 dye based fluorescence assay; format: functional, cell-based; details: Dd2, 72 h
Plasmodium falciparum [2] = assay: Inhibition of schizont stage Plasmodium falciparum 20S proteasome beta5 subunit using suc-LLVY-AMC as substrate at 50 nM after 60 to 120 mins by fluorescence assay relative to control
Outline: (§1)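 Pf20S enriched from asynchronous parasite lysate by two-step chromatography; human constitutive 20S from a commercial source. Enzymes at 0.29 nM with 25 μM Suc-LLE-AMC, Suc-LRR-AMC or Suc-LLVY-AMC in 20 mM Tris pH 7.5, 0.02% SDS. Inhibitor and substrate added together; AMC release rate (Ex 340/Em 465) taken from 60–120 min against DMSO.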

Plasmodium falciparum [3] = assay: Inhibition of early trophozoite stage Plasmodium falciparum 20S proteasome beta5 subunit using suc-LLVY-AMC as substrate at 95 nM after 4 hrs by fluorescence assay relative to control
Outline: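 Sorbitol-synchronized early trophozoites at 5% parasitemia exposed to 95 nM inhibitor for 4 h, then washed and lysed. 15 μg total protein assayed with 25 μM Suc-LLVY-AMC in Tris pH 7.5/0.02% SDS buffer; AMC release compared against DMSO-treated cells.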

[4] = target: T1, constitutive 20S proteasome beta5 subunit (Proteasome Macropain subunit MB1) (Homo sapiens, UniProt P28074); assay: Inhibition of human constitutive 20S proteasome beta5 subunit using suc-LLVY-AMC as substrate at 50 nM after 60 to 120 mins by fluorescence assay relative to control; details: probe suc-LLVY-AMC; outline: as §1
T1 sequence (P28074 whole entry): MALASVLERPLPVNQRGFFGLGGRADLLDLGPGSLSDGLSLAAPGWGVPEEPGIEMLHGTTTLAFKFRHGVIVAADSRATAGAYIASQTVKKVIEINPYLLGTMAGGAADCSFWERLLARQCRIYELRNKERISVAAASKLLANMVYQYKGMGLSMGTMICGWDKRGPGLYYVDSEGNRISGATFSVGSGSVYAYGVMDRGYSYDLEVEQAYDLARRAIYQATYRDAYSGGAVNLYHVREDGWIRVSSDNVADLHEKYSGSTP

Plasmodium falciparum [5] = assay: Antimalarial activity against stage V gametocytes of Plasmodium falciparum NF54 infected in human erythrocytes after 72 hrs by mitotracker red based […] assay; format: functional, cell-based; details: NF54, 72 h
Plasmodium falciparum [6] = assay: Inhibition of schizont stage Plasmodium falciparum 20S proteasome beta1 subunit using z-LLE-AMC as substrate at 450 nM after 60 to 120 mins by fluorescence assay relative to control
Plasmodium falciparum [7] = assay: Inhibition of schizont stage Plasmodium falciparum 20S proteasome beta2 subunit using z-LRR-AMC as substrate at 450 nM after 60 to 120 mins by fluorescence assay relative to control
Plasmodium falciparum [8] = assay: Inhibition of schizont stage Plasmodium falciparum 20S proteasome using suc-LLVY-AMC as substrate at 450 nM after 60 to 120 mins relative to control
[9] = target: T2, Proteasome Macropain subunit MB1 (Homo sapiens, UniProt P28074); assay: Irreversible inhibition of human 20S proteasome beta5 subunit using suc-LLVY-AMC as substrate after 4 hrs at 30 mins time interval by fluorescence assay
T2 sequence (P28074 whole entry): T1 sequence (P28074 whole entry)

Plasmodium falciparum [10] = assay: Growth inhibition of Plasmodium falciparum Dd2 infected in human erythrocytes at 0.5 to 1 nM after 72 hrs by SYBR green 1 dye based fluorescence assay relative to control; format: cell-based; details: Dd2, 72 h, read-out: GI
[11] = target: T3, 20S proteasome beta5 subunit (Proteasome Macropain subunit MB1) (Homo sapiens, UniProt P28074); assay: Inhibition of human 20S proteasome beta5 subunit using suc-LLVY-AMC as substrate at 150 nM after 60 to 120 mins by fluorescence assay relative to control; details: probe suc-LLVY-AMC; outline: as §1
T3 sequence (P28074 whole entry): T1 sequence (P28074 whole entry)

Plasmodium falciparum [12] = assay: Inhibition of schizont stage Plasmodium falciparum 20S proteasome beta1 subunit using z-LLE-AMC as substrate at 150 nM after 60 to 120 mins by fluorescence assay relative to control
Plasmodium falciparum [13] = assay: Inhibition of schizont stage Plasmodium falciparum 20S proteasome beta2 subunit using z-LRR-AMC as substrate at 150 nM after 60 to 120 mins by fluorescence assay relative to control
Plasmodium falciparum [14] = assay: Inhibition of schizont stage Plasmodium falciparum 20S proteasome beta5 using suc-LLVY-AMC as substrate at 150 nM after 60 to 120 mins by fluorescence assay relative to control

SMILES	IC50 (HepG2) [nM]	IC50 (Plasmodium falciparum [1]) [nM]	inhibition (Plasmodium falciparum [2]) [%]	inhibition (Plasmodium falciparum [3]) [%]	other results
CCCCCC(=O)N[C@H](Cc1ccc(N)cc1)C(=O)N[C@@H](Cc1ccc(N)cc1)C(=O)N[C@@H](Cc1ccccc1)C(=O)[C@@]1(C)CO1	952	68.2			
CCCCCC(=O)N[C@@H](Cc1c[nH]c2ccccc12)C(=O)N[C@@H](Cc1c[nH]c2ccccc12)C(=O)N[C@@H](Cc1ccccc1)C(=O)[C@@]1(C)CO1	346	9.38	10 to 47	40 to 60	
CCCCCC(=O)N[C@@H](Cc1ccccc1)C(=O)N[C@@H](CCCC)C(=O)N[C@@H](CC(C)C)C(=O)[C@@]1(C)CO1	22.7	4.04			
CCCCCC(=O)N[C@@H](Cc1ccncc1)C(=O)N[C@@H](CCCC)C(=O)N[C@@H](Cc1ccccc1)C(=O)[C@@]1(C)CO1	< 0.283	3.87			
CCCCCC(=O)NC(Cc1ccc(NC(=O)OC(C)(C)C)cc1)C(=O)N[C@@H](Cc1ccc(NC(=O)OC(C)(C)C)cc1)C(=O)N[C@@H](CC(C)C)C(=O)[C@@]1(C)CO1 (single isomer, unassigned)	118	13.5			
CCCCCC(=O)N[C@H](Cc1c[nH]c2ccccc12)C(=O)N[C@@H](CCCC)C(=O)N[C@@H](CC(C)C)C(=O)[C@@]1(C)CO1	915	2.92	10 to 47	40 to 60	inhibition at 0.05 µM [4]: ≤ 10%
CCCCCC(=O)N[C@@H](Cc1ccc(NC(=O)OC(C)(C)C)cc1)C(=O)N[C@@H](CCCC)C(=O)N[C@@H](CC(C)C)C(=O)[C@@]1(C)CO1	80.2	5.55			
CCCCCC(=O)N[C@@H](C(=O)N[C@@H](CCCC)C(=O)N[C@@H](CC(C)C)C(=O)[C@@]1(C)CO1)C(C)C	1240	3.27	10 to 47	40 to 60	IC50 (Plasmodium falciparum [5]): 130 nM; inhibition at 0.05 µM [4]: ≤ 10%; inhibition (Plasmodium falciparum [6]): 6%; inhibition (Plasmodium falciparum [7]): 9%; inhibition (Plasmodium falciparum [8]): 45%; Ki [9]: 39200 nM; inhibition at up to 0.001 µM (Plasmodium falciparum [10]): < 10%
CCCCCC(=O)N[C@@H](Cc1c[nH]c2ccccc12)C(=O)N[C@@H](CCCC)C(=O)N[C@@H](CC(C)C)C(=O)[C@@]1(C)CO1		3.11			
CCCCCC(=O)N[C@@H](Cc1c[nH]c2ccccc12)C(=O)N[C@@H](Cc1c[nH]c2ccccc12)C(=O)N[C@@H](CC(C)C)C(=O)[C@@]1(C)CO1	11.7	3.7			
CCCCCC(=O)N[C@@H](Cc1ccncc1)C(=O)N[C@@H](CCCC)C(=O)N[C@@H](CC(C)C)C(=O)[C@@]1(C)CO1	< 0.283	3.28			
CCCCCC(=O)N[C@@H](Cc1ccc(NC(=O)OC(C)(C)C)cc1)C(=O)N[C@@H](CCCC)C(=O)N[C@@H](Cc1ccccc1)C(=O)[C@@]1(C)CO1	478	5.45	10 to 47	40 to 60	
CCCCCC(=O)N[C@@H](Cc1ccc(N)cc1)C(=O)N[C@@H](CCCC)C(=O)N[C@@H](Cc1ccccc1)C(=O)[C@@]1(C)CO1	3410	81.8	10 to 47	40 to 60	
CCCCCC(=O)N[C@H](C(=O)N[C@@H](CCCC)C(=O)N[C@@H](CC(C)C)C(=O)[C@@]1(C)CO1)C(C)C	134	4.11	10 to 47	40 to 60	inhibition at 0.05 µM [4]: 89%; Ki [9]: 3740 nM
CCCCCC(=O)N[C@@H](Cc1c[nH]c2ccccc12)C(=O)N[C@@H](CCCC)C(=O)N[C@@H](Cc1ccccc1)C(=O)[C@@]1(C)CO1	6.41	9.77			
CCCCCC(=O)N[C@H](Cc1ccc(N)cc1)C(=O)N[C@@H](Cc1ccc(N)cc1)C(=O)N[C@@H](CC(C)C)C(=O)[C@@]1(C)CO1	0.91	59.6			
CCCCCC(=O)N[C@H](C(=O)N[C@@H](CCS(C)(=O)=O)C(=O)N[C@@H](CC(C)C)C(=O)[C@@]1(C)CO1)C(C)C			10 to 47	40 to 60	inhibition at 0.15 µM [11]: 98%; inhibition (Plasmodium falciparum [12]): 16%; inhibition (Plasmodium falciparum [13]): 29%; inhibition (Plasmodium falciparum [14]): 45%; inhibition at 0.05 µM [4]: 97%; Ki [9]: 375 nM; inhibition at up to 0.001 µM (Plasmodium falciparum [10]): < 10%
CCCCCC(=O)N[C@@H](Cc1ccccc1)C(=O)N[C@@H](CCCC)C(=O)N[C@@H](Cc1ccccc1)C(=O)[C@@]1(C)CO1	30.8	6.7			
CCCCCC(=O)NC(Cc1ccc(NC(=O)OC(C)(C)C)cc1)C(=O)N[C@@H](Cc1ccc(NC(=O)OC(C)(C)C)cc1)C(=O)N[C@@H](Cc1ccccc1)C(=O)[C@@]1(C)CO1 (single isomer, unassigned)	45.7	12.2			
CCCCCC(=O)N[C@@H](Cc1ccc(N)cc1)C(=O)N[C@@H](CCCC)C(=O)N[C@@H](CC(C)C)C(=O)[C@@]1(C)CO1	6.32	5.99			
CCCCCC(=O)N[C@H](Cc1ccncc1)C(=O)N[C@@H](CCCC)C(=O)N[C@@H](CC(C)C)C(=O)[C@@]1(C)CO1	< 0.283	21.8			

Reference: ChEMBL document CHEMBL4038319, “Development of a Potent Inhibitor of the Plasmodium Proteasome with Reduced Mammalian Toxicity” (J Med Chem, 2017)
